A short description of experiment [1]: inhibitors of TNFa-induced NFkB p65 translocation, primary screen, imaging, HUVEC, MLSMR starter and 10KST1 sets (AID 438;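 active = inhibition above 20% together with a positive visual image hit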;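 also: compound added about 3h40 before a 20 min TNFalpha stimulation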;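 as to inhibition: signal is the nuclear over cytoplasmic p65 intensity ratio per well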). The following applies: HUVEC TNFa-induced p65 nuclear translocation; cell count: measured here: nuclei count (cytotoxicity indicator), at 2.08 µM; inhibition: at 2 µM, stronger effect = higher value, 0% TNFa-plus-vehicle, 100% no-TNFa wells.
Experiment [2] can be described thus: inhibitors of mutant huntingtin aggregation, primary screen, imaging, exon1htt(103Q)mCFP cells, high-content imaging (AID 483;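 active = visual image review flags a hit and inhibition of aggregation exceeds 20%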;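 also: compound exposure lasted 3 days before fixation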;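 as to nuclei count: percent of the per-plate median nuclei count of sample wells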). Conditions: exon1htt(103Q)mCFP cell line, aggregate imaging, at 2 µM; inhibition of aggregation: stronger effect = higher value; nuclei count: measured here: cell count, toxicity.
Experiment [3] is described as follows: inhibitors of E-selectin induction by TNFa, primary screen, imaging, HUVEC, immunofluorescence, MLSMR starter and 10KST1 sets (AID 487;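 active = visually confirmed hit in the image check and inhibition above 20%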;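 as to inhibition: signal is fraction of cell area covered by stained E-selectin grains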;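 as to nuclei count: 100% = median nuclei count of all wells on the same plate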). Conditions: HUVEC TNFalpha-induced E-selectin immunofluorescence imaging, at 2 µM; inhibition: stronger effect = higher value; nuclei count: measured here: cell number, toxicity.
The target of experiment [4] is Voltage-gated potassium channel subunit beta-2 (Rattus norvegicus) (UniProt P62483). Kind of experiment: KvBeta enzyme negative modulators, primary screen, biochemical, NADPH fluorescence (AID 622).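 Also: slope of raw intensity against log time taken from 70 to 1610 s.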 The following applies: recombinant KvBeta, 4-cyanobenzaldehyde reduction, at 10 µM, stronger effect = higher value.
Voltage-gated potassium channel subunit beta-2 (Rattus norvegicus), sequence (P62483 whole entry, looked up): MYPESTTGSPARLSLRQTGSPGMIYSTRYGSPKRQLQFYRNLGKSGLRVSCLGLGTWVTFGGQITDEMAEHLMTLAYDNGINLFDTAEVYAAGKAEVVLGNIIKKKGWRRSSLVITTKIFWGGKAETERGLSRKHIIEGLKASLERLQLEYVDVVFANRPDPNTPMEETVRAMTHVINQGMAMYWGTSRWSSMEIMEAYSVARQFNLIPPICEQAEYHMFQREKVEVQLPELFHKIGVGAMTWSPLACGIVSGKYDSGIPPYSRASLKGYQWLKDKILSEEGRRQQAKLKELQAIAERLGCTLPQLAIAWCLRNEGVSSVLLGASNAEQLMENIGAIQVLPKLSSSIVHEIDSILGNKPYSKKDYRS
Experiment [5] has the same target. Put plainly: KvBeta positive modulators, primary screen, biochemical, NADPH fluorescence (AID 623;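 active = NADPH fluorescence slope more negative than the mean of all samples by about 3 SD, 99.7% confidence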;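 also: fluorescence intensity change per second fitted from 20 to 320 s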). Conditions: Recombinant KvBeta, NADPH fluorescence decrease slope, 10 min; at 10 µM; stronger effect = lower value.
The target in experiment [6] is Alpha-2C adrenergic receptor (Homo sapiens) (UniProt P18825). Put plainly: modulators of alpha2C/GIRK thallium flux, primary screen, cell-based, HEK293 alpha2C/GIRK1/2 (AID 624;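 active = fluorescence slope after compound addition differing from the mean of all screened samples at 99.7% confidence, in either direction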;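 also: slope of fluorescence ratio to pre-addition baseline per second over 15 to 24 s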). The following applies: thallium flux BTC fluorescence, at 10 µM, actives lie on both sides.
Alpha-2C adrenergic receptor (Homo sapiens), sequence (P18825 whole entry, looked up): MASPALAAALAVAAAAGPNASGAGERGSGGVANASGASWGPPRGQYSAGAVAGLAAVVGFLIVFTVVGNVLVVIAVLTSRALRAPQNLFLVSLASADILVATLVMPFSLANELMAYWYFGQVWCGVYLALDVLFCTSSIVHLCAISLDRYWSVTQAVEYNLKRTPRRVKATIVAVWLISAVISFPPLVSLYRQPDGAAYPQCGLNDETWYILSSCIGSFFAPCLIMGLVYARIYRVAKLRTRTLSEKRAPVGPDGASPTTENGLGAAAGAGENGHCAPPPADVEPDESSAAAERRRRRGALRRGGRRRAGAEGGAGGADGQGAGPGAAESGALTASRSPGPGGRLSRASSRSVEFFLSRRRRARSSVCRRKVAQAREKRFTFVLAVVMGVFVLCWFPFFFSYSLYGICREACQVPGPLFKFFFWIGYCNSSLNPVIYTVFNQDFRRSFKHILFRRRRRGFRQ
The nature of experiment [7]: inhibitors of larval lipid processing in zebrafish, primary screen, whole organism, PED6 fluorescence, gall bladder and intestine (AID 686;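 active = a full or partial loss of lipid-probe fluorescence in the fish gall bladder, intestine or both, judged by eye; inactive = no fluorescence loss, or compound toxic to the fish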;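 also: larvae 5 to 7 days old with five fish per well; signal comes from phospholipase A2 cleavage of quenched PED6 carried via bile; overnight exposure to compound and PED6 before scoring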). The following applies: Zebrafish larvae PED6 lipid processing, fluorescence scoring; screened at 20 µM (by protocol). Summed up:
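System: live zebrafish larvae aged 5-7 days, whole organism; measure: graded gall bladder and intestinal fluorescence inhibition per well; incubation: overnight exposure; reagent: ingested quenched lipid PED6 at 100 nM; signal: By-eye fluorescence microscopy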

The nature of experiment [8]: inhibitors of Sendai virus-induced IRF3 signaling, primary screen, TLR/RLR signaling modifier project, cell-based, Sendai virus stimulus, luciferase, 10K MLSCN set (AID 602276;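 active = inhibition at or above 50% at 10 µM; inactive = inhibition below 50%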;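 also: firefly luciferase from ISG56 promoter only with Renilla not read in this screen; 0% = Sendai virus plus DMSO and 100% = medium plus DMSO without virus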). Conditions: HEK293 RL24 IRF3 luciferase reporter, at 10 µM, stronger effect = higher value.
The nature of experiment [9]: inhibitors of poly I:C-induced TLR3 signaling, primary screen, cell-based, poly I:C stimulus, luciferase, 10K MLSCN set (AID 602277;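 active = inhibition of the reporter signal at or above 50%; inactive = inhibition below 50%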). Conditions: HEK293-TLR3 RL24 IRF3 luciferase reporter, at 10 µM, stronger effect = higher value.

Active and inactive are the calls of the source.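 The calls were made as follows, unless noted: active = fluorescence slope higher than the sample average by over 3 SD (cut at about -0.22 in these data, passing the limit was not always enough); inactive = the rest.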

`CC(=O)Nc1ccc(Cc2ccncc2)cc1`: in experiment [1], the cell count amounted to 528. In addition, the inhibition in experiment [1] was -7.4% (inactive); in [3], -40.3% (inactive); in experiment [8], 6.14% (inactive); in experiment [9], 4.37% (inactive). In addition, the inhibition of aggregation in experiment [2] is 14.9% (inactive). Also, the nuclei count amounted to 93.3% in experiment [2] and 115% in experiment [3]. For the same molecule, the fluorescence slope in experiment [4] was -0.39 (inactive). Further, the NADPH fluorescence slope in experiment [5] is -4.8e-05 (inactive). The slope in experiment [6] was 0.00486 (inactive). Also, the result in experiment [7] was inactive.
Take `CC1=Nn2c(nnc2-c2ccccc2)SC1`: the cell count in experiment [1] is 303. For the same molecule, the inhibition in [1] was -2.7% (inactive); in [3], -19.2% (inactive); in [8], 11.5% (inactive); in experiment [9], -4.42% (inactive). Besides, the inhibition of aggregation in experiment [2] was -6.5% (inactive). Also, the nuclei count stood at 121% in experiment [2] and 108% in experiment [3]. Besides, the fluorescence slope in experiment [4] is -0.374 (inactive). Besides, the NADPH fluorescence slope in experiment [5] was -1.6e-05 (inactive). Further, the slope in experiment [6] is 0.00576 (inactive). The result in [7] was inactive.
On to `O=C(NC1CCCCCCC1)C1CCN(c2nc3ccccc3o2)CC1`, for which, in experiment [1], the cell count was found to be 737. For the same molecule, the inhibition in experiment [1] is -10.2% (inactive); in experiment [3], -34.9% (inactive); in experiment [8], 6.61% (inactive); in [9] it was -11.1% (inactive). For the same molecule, in experiment [2], the inhibition of aggregation was 9.4% (inactive). Besides, the nuclei count in [2] was 94.8%; in [3] it was 116%. Further, the fluorescence slope in [4] is -0.334 (inactive). Further, in experiment [5], the NADPH fluorescence slope was 8.8e-06 (inactive). Besides, the slope in experiment [6] was 0.0059 (inactive). In addition, the molecule was called inactive in experiment [7].
As to `COc1cc(CC(=O)Oc2ccc3c(c2)OCO3)cc(OC)c1OC`, in experiment [1], the cell count came out at 469. For the same molecule, the inhibition in experiment [1] is 1.1% (inactive); in [3], -79.4% (inactive); in [8], 2.88% (inactive); in experiment [9], 99% (active). Further, the inhibition of aggregation in [2] was -5.8% (inactive). For the same molecule, the nuclei count came to 112% in experiment [2] and 101% in [3]. The fluorescence slope in experiment [4] is -0.392 (inactive). The NADPH fluorescence slope in experiment [5] was -5.2e-05 (inactive). Further, in experiment [6], the slope is 0.00391 (inactive). For the same molecule, the outcome in [7] was inactive.
With `COc1ccc(NC(=O)CC2CCCCC2)cc1OC`, in experiment [1], the cell count is 258. In addition, the inhibition in [1] is -5.5% (inactive); in experiment [3], -69.1% (inactive); in experiment [8] it was -6.37% (inactive); in experiment [9], -23% (inactive). Further, the inhibition of aggregation in experiment [2] was -4.8% (inactive). Besides, the nuclei count in experiment [2] was 91.1%; in [3] it was 99.7%. Besides, the fluorescence slope in [4] is -0.356 (inactive). The NADPH fluorescence slope in experiment [5] was -2.3e-05 (inactive). In [6], the slope was 0.00718 (inactive). Besides, in [7], the result was inactive.
As to `O=C(NC1=NCCS1)c1ccc2c(c1)C(=O)N(Cc1ccco1)C2=O`, the cell count in [1] stood at 447. Moreover, the inhibition was 0% (inactive) in experiment [1], -60.7% (inactive) in experiment [3], 19.1% (inactive) in experiment [8] and 24.4% (inactive) in experiment [9]. Moreover, the inhibition of aggregation in experiment [2] is 19.6% (inactive). Besides, the nuclei count in [2] amounted to 96.6%; in experiment [3], 111%. The fluorescence slope in experiment [4] is -0.387 (inactive). In experiment [5], the NADPH fluorescence slope was 2.7e-06 (inactive). In [6], the slope was 0.00529 (inactive). For the same molecule, the call in experiment [7] was inactive.
On to `O=C(NCC(=O)N(c1cccnc1)C(C(=O)NC1CCCCC1)c1cccnc1)c1ccco1` (stereo not drawn), for which the cell count in experiment [1] was 424. Besides, the inhibition is 6.8% (inactive) in [1], -37.8% (inactive) in experiment [3], 9.81% (inactive) in [8] and 6.29% (inactive) in [9]. In addition, in experiment [2], the inhibition of aggregation is 6.3% (inactive). For the same molecule, the nuclei count in [2] stood at 109%; in experiment [3], 110%. Besides, in [4], the fluorescence slope was -0.39 (inactive). In addition, in experiment [5], the NADPH fluorescence slope was -5.1e-05 (inactive). In addition, the slope in experiment [6] is 0.00388 (inactive). Also, the molecule was called inactive in [7].
For `COc1nc(-c2ccc(Cl)cc2)ccc1-c1noc(-c2ccncc2)n1`, the cell count in experiment [1] was 332. Moreover, the inhibition in experiment [1] is 1.5% (inactive); in experiment [3], -31.6% (inactive); in [8] it was 6.3% (inactive); in experiment [9] it was -7.25% (inactive). Moreover, the inhibition of aggregation in experiment [2] is -4.2% (inactive). The nuclei count in experiment [2] is 97.5%; in experiment [3], 114%. The fluorescence slope in experiment [4] was -0.223 (inactive). Also, the NADPH fluorescence slope in experiment [5] is -1.2e-07 (inactive). Besides, the slope in [6] was 0.00449 (inactive). The molecule was called inactive in experiment [7].
For `COc1cc(-c2nc(-c3ccncc3)no2)cc(OC)c1OC`, the cell count in experiment [1] was found to be 491. The inhibition was -1.1% (inactive) in experiment [1], 58.4% (inactive) in experiment [3], 4.77% (inactive) in [8] and -3.43% (inactive) in [9]. The inhibition of aggregation in experiment [2] was -1.8% (inactive). Further, the nuclei count in [2] came to 88.9%; in [3] it was 50.2%. Further, the fluorescence slope in [4] is -0.341 (inactive). The NADPH fluorescence slope in [5] was -3.8e-05 (inactive). The slope in [6] was 0.00475 (inactive). Besides, the outcome in experiment [7] was inactive.
For `Clc1ccc(OCc2nnc(SCCN3CCCCC3)n2Cc2ccco2)cc1`, the cell count in [1] was 587. In addition, the inhibition in [1] was -2.7% (inactive); in experiment [3] it was 45.2% (inactive); in experiment [8], 8.16% (inactive); in [9], 13.8% (inactive). Besides, in experiment [2], the inhibition of aggregation was 6% (inactive). Further, the nuclei count was 98.8% in experiment [2] and 88.3% in [3]. In addition, in experiment [4], the fluorescence slope was -0.28 (inactive). In experiment [5], the NADPH fluorescence slope is -1.2e-05 (inactive). Further, in [6], the slope is 0.00483 (inactive). The outcome in experiment [7] was “active; no signal in gallbladder and intestine”.
As for `O=C(/C=C/N1CCOCC1)c1ccc(-c2ccccc2)cc1`, the cell count in [1] is 617. In addition, the inhibition in experiment [1] is -4.7% (inactive); in experiment [3], 33.9% (inactive); in [8] it was -22.9% (inactive); in experiment [9] it was -53.1% (inactive). Also, the inhibition of aggregation in experiment [2] was 8.3% (inactive). Further, the nuclei count came to 112% in [2] and 101% in [3]. In addition, the fluorescence slope in experiment [4] was -0.398 (inactive). The NADPH fluorescence slope in experiment [5] was -4.3e-05 (inactive). Besides, in [6], the slope was 0.00595 (inactive). The result in experiment [7] was inactive.
Regarding `Cc1cccc(OCC(=O)Nc2ccc(N3CCCC3)cc2)c1C`, the cell count in [1] amounted to 553. For the same molecule, the inhibition in [1] was -2.5% (inactive); in experiment [3], -53.5% (inactive); in experiment [8], 7.46% (inactive); in [9], 6.78% (inactive). In addition, the inhibition of aggregation in [2] is -18.4% (inactive). Also, the values for the nuclei count in [2] and in [3] were 93.1% and 83.5%, respectively. The fluorescence slope in [4] was -0.37 (inactive). In addition, the NADPH fluorescence slope in [5] was -6.9e-05 (inactive). Moreover, the slope in experiment [6] was 0.005 (inactive). The outcome in [7] was inactive.
In the case of `CCC(=O)N(Cc1ccco1)c1nc(-c2cc(OC)ccc2OC)cs1`, in experiment [1], the cell count came to 643. Moreover, the inhibition in experiment [1] is -8% (inactive); in experiment [3] it was -11.7% (inactive); in [8] it was 8.75% (inactive); in experiment [9], 7.6% (inactive). In addition, the inhibition of aggregation in experiment [2] is 18.8% (inactive). Also, the nuclei count in [2] was found to be 100%; in experiment [3], 101%. Also, the fluorescence slope in experiment [4] is -0.397 (inactive). In addition, in [5], the NADPH fluorescence slope is -4.8e-05 (inactive). Further, the slope in [6] was 0.00497 (inactive). Moreover, the outcome in experiment [7] was inactive.
With `COc1ccccc1NC(=O)NC(N)=O`, the cell count in experiment [1] is 580. Moreover, the inhibition in [1] was 0.5% (inactive); in experiment [3] it was -36.1% (inactive); in experiment [8] it was 2.43% (inactive); in experiment [9], 1.16% (inactive). Further, in experiment [2], the inhibition of aggregation is -22.8% (inactive). Besides, the nuclei count in experiment [2] stood at 104%; in experiment [3] it was 115%. Besides, the fluorescence slope in [4] was -0.386 (inactive). Moreover, the NADPH fluorescence slope in experiment [5] was 4.8e-06 (inactive). Also, the slope in experiment [6] was 0.00503 (inactive). In [7], the molecule was called inactive.
